The source made the active and inactive calls.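 Rule for the calls: active = viability at or below 30% in both replicate assays; inconclusive = viability at or below 30% in just one of the two assays; inactive = the rest.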
Assay: HUVEC growth inhibition – cell-based, human, primary screen (AID 575);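 note: 100% = median of untreated cell wells with 0.1% DMSO on each plate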
Conditions: HUVEC proliferation, CellTiter-Glo luminescence, 72 h; at 10 µM; active compounds read low
Summary of the method: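 Test system: primary human umbilical vein endothelial cells; medium: endothelial basal medium with 2% FBS plus growth supplements; dosing: 10 µM compound only; times: 72 h treatment at 37 °C; signal: CTG luminescence; read-out: % viability relative to median vehicle-well signal on each plate; control set: vehicle and MePR control wells; plate: 384-well, collagen-coated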

SMILES | viability
Cn1c(-c2ccccc2)cnc1SCc1nc2ccccc2c(=O)[nH]1 | 105% (inactive)
COc1ccc(N2C(=O)C(Cl)=C(N3CCCC3)C2=O)cc1 | 86.1% (inactive)
Cc1ccc(-n2c(N)c(C(N)=O)sc2=S)cc1 | 112% (inactive)
O=C(Nc1ccc(N2CCOCC2)c(Cl)c1)c1ccc(Br)o1 | 65.5% (inactive)
NS(=O)(=O)c1ccc(CCNC(=O)c2cccnc2)cc1 | 92.3% (inactive)
C[N+](C)(C)CCOP(=O)([O-])OC[C@H](O)CO | 99.1% (inactive)
Cn1c(=O)[nH]c(=O)c2c1nc(N1CCc3ccccc3C1)n2CCSc1nc2ccccc2s1 | 79.5% (inactive)
CCOC(=O)c1ccc(COC(=O)c2cc3ccccc3oc2=O)o1 | 114% (inactive)
CCc1c(C)c2ccc(OCC(=O)OC)cc2oc1=O | 92.8% (inactive)
Cc1c(NC(=O)C(C)Oc2ncnc3ccccc23)c(=O)n(-c2ccccc2)n1C (configuration not stated) | 91.9% (inactive)
COc1nc(OC)nc(N2CCC(C(=O)NCc3cccs3)CC2)n1 | 101% (inactive)
CCCCOc1ccccc1C1C(C(N)=O)=C(C)Nc2nnnn21 (configuration not stated) | 98.3% (inactive)
O=C(NCCCN1CCN(Cc2ccccc2)CC1)C1CCN(c2nnc(-n3cccc3)s2)CC1 | 97.1% (inactive)
CCN(CC)CCCNC1CCS(=O)(=O)C1 (configuration not stated) | 83% (inactive)
N#CC1=C(N)N2C(=C(C#N)C13CCCCC3)SC1CCCCC12O (configuration not stated) | 88.2% (inactive)
COc1ccccc1CNC(=O)C(C)NS(=O)(=O)c1ccccc1 (configuration not stated) | 106% (inactive)
O=C(CSc1ccc(-c2ccccc2)nn1)N1CCOCC1 | 105% (inactive)
